An excerpt weighted towards active compounds, which were near 6% of everything screened.
Pyk2 oligo antag – blocks oligomerization of human Pyk2 in cells; Q14289; Q293 cells, Pyk2 FERM NanoBiT luminescence; stronger effect = lower value; z-score (the deposit names both 25 µM and 10 µM); 99,000 compounds, 0.83% hits; AID 1347419;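 active = Z-score of -3 or lower, scaled per plate to the spread of control and sample wells; inactive = z-score above -3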;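 note: negative z-score means lost luminescence so less FERM oligomerization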
Fibroblast inh – blocks proliferation of human lung fibroblasts. LL 47 human lung fibroblast viability, ATP luminescence; stronger effect = lower value. viability, % at 10 µM. 85,000 compounds, 1.1% hits. AID 719;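 active = viability at or below 50% in the single dose screen; inactive = viability above 50%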;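 note: compound exposure lasted 72 h before the ATP readout; 100% = median luminescence of untreated cell-only wells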
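material = human LL 47 lung fibroblast cells | dosing = compounds added from tenfold dosing solution, 0.1% DMSO final | timing = overnight cell rest, 72 h compound treatment at 37 °C | measured by = CellTiter-Glo luminescence measuring cellular ATP | evaluation = % viability versus median cells-only luminescence | control set = cell-only wells, no compound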
H69AR inhibit – growth inhibitors of human H69AR lung tumor cells; H69AR lung tumor viability, ATP luminescence, 72 h; stronger effect = lower value; viability, % at 10 µM; 85,000 compounds, 6% hits; AID 598;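 active = viability at or below 40%; inactive = viability above 40%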;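 note: multidrug resistant small cell line overexpressing MRP-1 efflux transporter; 100% = mean luminescence of untreated control wells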
cytoskel mod – alters cytoskeleton assembly in HUVEC cells | 91,000 compounds, 0.18% hits | AID 836 | HUVEC TNFa F-actin phalloidin imaging, high content | inhibition, % at 2 µM;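 active = inhibition above the batch mean plus 3 SD and confirmed as a hit by visual image inspection, cut at about 30% in these data, passing the limit was not always enough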
HUVEC prolif 384 – human endothelial cell proliferation inhibition; viability, % at 10 µM (by protocol); HUVEC proliferation, CellTiter-Glo luminescence, 72 h; stronger effect = lower value; 86,000 compounds, 1.1% hits; AID 648;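 active = viability at or below 30%; inactive = viability above 30%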;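 note: 100% = median luminescence of DMSO-only cell control wells on each plate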
Jurkat viability – cytotoxicity toward Jurkat cells. inhibition, % at 4 µM. Jurkat E6.1 viability, ATP luminescence, 48 h. 56,000 compounds, 1.2% hits;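 active = inhibition above the mean inhibition of all tested compounds plus 3 SD, cut at about 28% in these data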
* = called active by the depositor; nt = not tested or not shown; ! = a repeat was not active.

SMILES	Pyk2 oligo antag	Fibroblast inh	H69AR inhibit	cytoskel mod	HUVEC prolif 384	Jurkat viability
Cc1nc2ccccc2n1CCc1nc2c3ccccc3nc(SCC#N)n2n1	nt	77	22*	5	28*	nt
COc1ccc(-c2ncccc2OC(=O)C23CC4CC(CC(C4)C2)C3)cc1OC	0.17	nt	nt	nt	nt	nt
CCOC(=O)C1Cc2cc3c(cc2C1=O)CC(C(=O)OCC)C3=O (centres undefined)	nt	103	20*	0	110	2
Cc1ccccc1NC(=O)CSc1nc2c(c(-c3ccco3)c1C#N)CCCC2	-1.3	104	74	7	91	4
Cc1cc(C)n(CCc2nc3c4ccccc4nc(SCc4ccc(C#N)cc4)n3n2)n1	nt	113	86	nt	77	-7
O=S(=O)(c1ccc(Nc2ccc(-c3ccc4c(c3)OCCO4)nn2)cc1)N1CCCC1	-1.8	65	21*	-32	16*	nt
Cn1cccc1-c1nc2ccc(NC(=O)c3ccc([N+](=O)[O-])cc3)cc2[nH]1	-1.8	92	33*	14	90	nt
COc1ccc(C(=O)COC(=O)CCn2nnc(-c3cccs3)n2)cc1	0.7	100	115	-2	96	3
COc1ccc(C(=O)c2ccc(N3CCN(C(=O)c4ccc(F)cc4)CC3)c(F)c2)cc1Br	1.9	97	36*	7	73	nt
O=[N+]([O-])c1ccc(NNC(=S)Nc2ccc(F)cc2)cc1	-0.61	87	14*	14	59	nt
CC(=O)Nc1cc(C(=O)N2CCN(C)CC2)ccc1Sc1ccc(C)cc1	1.4	103	99	-3	109	nt
COc1ccc(C(c2nnnn2Cc2ccccc2)N2CCN(c3nc4ccccc4s3)CC2)cc1OC (centres undefined)	-3.8*	97	95	-14	101	nt
O=C(c1ccc2c(c1)OCO2)N1CCN(c2ccc(Cl)cc2)CC1	0.07	nt	98	12	123	-5
O=C(C(Cc1ccccc1)n1cccc1)N1CCN(c2ncccn2)CC1 (centres undefined)	nt	104	94	-3	107	4
COc1cc(C2Nc3ccc4ncccc4c3C3=C2C(=O)CCC3)ccc1O (centres undefined)	-0.24	70	28*	nt	64	81*
O=C1CC(N2CCCc3ccccc32)C(=O)N1c1ccccc1Cl (centres undefined)	0.21	93	66	6	79	nt
CCOC(=O)C(=O)Nc1nnc(CCc2ccccc2)s1	0.82	102	97	-9	101	nt
Cc1cc(NC(=O)NC2(C(F)(F)F)Oc3ccc(Cl)cc3O2)no1 (centres undefined)	0.46	nt	nt	2	nt	nt
O=C(c1ccc(Cl)c(S(=O)(=O)Nc2ccc(F)cc2)c1)N1CCN(c2ccccn2)CC1	-2.2	99	36*	-4	74	nt
O=C(CN1/C(=C(/O)c2ccccc2)C(=O)c2ccccc2S1(=O)=O)c1ccccc1	-1.4	94	28*	-36	87	nt
O=C(C1CCN(S(=O)(=O)c2cccc3cccnc23)CC1)N1CCN(c2ccc(Cl)cc2)CC1	nt	90	61	-10	91	38*
C=CCOC(=O)C1=C(C)NC(SCC(=O)Nc2nccs2)=C(C#N)C1c1ccc(Cl)cc1 (centres undefined)	-0.37	94	92	-3	63	nt
Cc1cc(NC2CCCCC2)nc(-c2ccccc2O)n1	-0.53	90	38*	nt	74	nt
Cc1ccccc1OCCCN1C(=O)C(=O)c2cccc(C)c21	nt	81	17*	4	74	-5
CCOC(=O)N1CCN(C(=O)CSCC(=O)Nc2nc(-c3ccc(-c4ccccc4)cc3)cs2)CC1	nt	82	0.7*	-12	55	nt
SMILES	Pyk2 oligo antag	Fibroblast inh	H69AR inhibit	cytoskel mod	HUVEC prolif 384	Jurkat viability
COc1ccc(N2CCN(S(=O)(=O)c3ccc(OC)cc3)CC2)cc1	-2.2	95	97	-1	98	-2
COC(=O)/C=C1\C(=O)N(c2nc3ccccc3s2)C(=S)N1c1ccc(F)cc1	-1.1	50*	46	1	64	nt
CCC1(C)Cc2c(sc3c2c(=O)n(C)c2nnc(SCC(=O)c4ccccc4)n32)CO1 (centres undefined)	-0.24	35*	4.2*	14	83	0
COCCn1c(SCC(=O)Nc2ccc(S(=O)(=O)N(C)C)cc2)nc2ccccc21	-0.06	97	35*	nt	102	nt
CCc1ccc2[nH]c(=O)c(CN(Cc3ccccc3)Cc3nnnn3Cc3ccco3)cc2c1	0.23	92	21*	10	82	6
c1cc2c(cc1C1CCCCC1)c1c3n2CCN=C3CCC1	-2.1	66	0.2*	-4	2.1*	nt
Cc1c(=O)n(OCc2c(F)cccc2F)c2ccccc2[n+]1[O-]	nt	nt	nt	-4	nt	nt
COCc1c(C)cc(C)c(/C=N/O)c1C	0.08	97	83	nt	93	5
COc1ccc(C(=O)CSc2nnc(Cn3cnc4ccccc43)o2)cc1	-0.41	92	75	-20	54	92*
O=C(c1ccco1)N1CCN(C(=O)c2cnn3c2NC(c2cccs2)CC3C(F)(F)F)CC1 (centres undefined)	-0.27	99	nt	13	98	6
CCCC[n+]1ccn(-c2nc3ccccc3nc2[N-]S(=O)(=O)c2ccccc2)c1	0.08	96	93	-20	101	nt
CCc1nc(N2CCN(C(=O)c3ccco3)CC2)c2oc3ccccc3c2n1	0.11	94	22*	-10	76	16
Cc1nc(C(=O)Nc2ccc(F)cc2)nn1-c1ccc([N+](=O)[O-])cc1	0.45	nt	nt	1	nt	nt
Clc1ccccc1-c1ccc(CN2CCN(c3ccccc3)CC2)o1	-1.3	98	93	-17	112	nt
O=C1C=C(Nc2ccccc2O)c2ccccc2C1=O	-2.3	13*	7.9*	-4	4.7*	nt
COc1cc(OC)cc(C(=O)NC2CCN(CC(=O)Nc3cccc4ccccc34)CC2)c1	0.19	106	39*	-5	81	nt
COc1ccc(NC(=O)CN2CCN(CC(=O)Nc3ccc4c(c3)OCO4)CC2)cc1	0.56	92	96	nt	96	2
Nc1c(Br)cc2oc(-c3ccccc3)nc2c1Br	nt	81	22*	nt	83	nt
COc1cc(CNCCc2c[nH]c3ccccc23)ccc1OCc1ccc(F)cc1	0.44	nt	nt	-23	nt	nt
CCOC(=O)c1ccc(CNC(=O)c2cc(C(C)(C)C)oc2C)o1	0.11	nt	nt	-2	nt	2
CCOc1ccc2[nH]c(=O)c(CN(Cc3ccc(F)cc3)C(=O)c3ccco3)cc2c1	1.5	78	16*	-7	49	11
Cc1noc(C)c1COC(=O)c1cccc(S(=O)(=O)N2CCCCCC2)c1	0.42	94	73	nt	94	40*
Cc1ccc(C2c3c(-c4ccccc4O)n[nH]c3C(=O)N2Cc2ccncc2)cc1 (centres undefined)	-2.4	57	7.6*	-12	49	86*
COc1ccc2[nH]c(=O)c(CN(CCO)S(=O)(=O)c3c(C)ccc4nsnc34)cc2c1	0.46	101	77	9	96	nt
COC(=O)c1ccc(Oc2nc(C(N)=O)cc(-c3ccccc3)n2)cc1	-0.87	99	12*	4	101	nt
SMILES	Pyk2 oligo antag	Fibroblast inh	H69AR inhibit	cytoskel mod	HUVEC prolif 384	Jurkat viability
CC[C@H]1OC(=O)C[C@@H](O)[C@H](C)[C@@H](O[C@@H]2O[C@H](C)C[C@H](N(C)C)[C@H]2O)[C@@H](CC=O)C[C@@H](C)C(=O)C=C[C@]2(C)O[C@H]2[C@@H]1C	nt	38*	25*	nt	80	nt
O=C(Cn1ncc2c1-c1ccccc1OC2)N1CCN(Cc2ccc3c(c2)OCO3)CC1	nt	98	85	2	88	11
CCn1c(=O)cc(SCC(=O)N2CCN(c3ccccc3F)CC2)c2ccccc21	-0.04	100	79	-3	77	nt
O=C(Cn1nnc(-c2ccccc2NC(=O)c2ccco2)n1)Nc1ccccc1	-2.7	78	23*	nt	46	-3
Oc1ccccc1CNc1nc2ccccc2n1CCN1CCCCC1	nt	94	66	nt	91	-3
CCOC(=O)c1cc(-c2ccccc2)n(CC(=O)O)c1C	1.2	96	108	nt	104	-6
